Reference: ChEMBL document CHEMBL3526081 (Drug Metab Dispos, 2011)

What was measured:
[1] = test system: Liver microsome; experiment: Drug metabolism in human liver microsomes assessed as 1alpha-hydroxylcinobufagin formation at 100 uM at 37 degC after 30 mins […] in presence of 10 uM sulfaphenazole CYP2C9 inhibitor; type: ADME; conditions: 0.5 h
[2] = Drug metabolism in Colony-bred Chinese Bama minipig liver microsomes assessed as 1alpha-hydroxylcinobufagin formation at 100 uM at 37 degC after 30 mins by UFLC-ESI-MS analysis in presence of 10 uM furafylline CYP1A2 inhibitor; type: ADME, Sus scrofa; conditions: pig, 0.5 h
Summary of the method: (§1)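 Chemical inhibition: selective P450 inhibitors (furafylline, sulfaphenazole, ketoconazole) added to liver microsome incubations in 100 mM potassium phosphate pH 7.4 with NADPH-generating system at 37°C. Hydroxylated metabolite formation quantified by UFLC at 294 nm against standards. Mean ± S.D. of three experiments in duplicate.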

[3] = Ratio of Vmax/Km in cynomolgus monkey liver microsomes assessed as 5beta-hydroxylcinobufaginn formation at 100 uM […] by UFLC-ESI-MS analysis; type: ADME, Macaca fascicularis; conditions: 0.5 h
[4] = Ratio of Vmax/Km in Colony-bred Chinese Bama minipig liver microsomes assessed as 1alpha-hydroxylcinobufagin formation at 100 uM […] by UFLC-ESI-MS analysis; type: ADME, Sus scrofa; conditions: pig, 0.5 h
[5] = Drug metabolism in cynomolgus monkey liver microsomes assessed as 1alpha-hydroxylcinobufagin formation at 100 uM at 37 degC after 30 mins by UFLC-ESI-MS analysis in presence of 1 uM ketoconazole CYP3A4 inhibitor; type: ADME, Macaca fascicularis; conditions: 0.5 h; summary of the method: as §1
[6] = test system: Liver microsome; experiment: Drug metabolism in human liver microsomes assessed as 1alpha-hydroxylcinobufagin formation at 100 uM at 37 degC after 30 mins by UFLC-ESI-MS analysis in presence of 50 uM clomethiazole CYP2E1 inhibitor; type: ADME; conditions: 0.5 h
Summary of the method: (§2)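 Pooled human liver microsomes (10 donors, both sexes) in 100 mM potassium phosphate pH 7.4 were incubated with CB and a selective P450 inhibitor. Reaction was started with NADPH-generating system after 3 min preincubation at 37°C and stopped with ice-cold acetonitrile. Hydroxylated products were quantified by UFLC-DAD at 294 nm; three experiments in duplicate.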

[7] = Drug metabolism in Swiss-Hauschka (ICR) mouse liver microsomes assessed as 5beta-hydroxylcinobufaginn formation per mg of protein at 100 uM at 37 degC after 30 mins by UFLC-ESI-MS analysis; type: ADME; conditions: 0.5 h
Summary of the method: (§3)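 Liver microsomes (0.3 mg protein/ml) incubated with 100 µM substrate at 37°C for 30 min, in 100 mM potassium phosphate pH 7.4 with NADPH-generating system (1 mM NADP+, 10 mM glucose 6-phosphate, 1 unit/ml G6PDH, 4 mM MgCl2). Acetonitrile ≤1% final. Stopped with ice-cold acetonitrile and centrifuged. Metabolites identified by UFLC-ESI-MS and quantified by UFLC-DAD at 294 nm against authentic standard curves.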

[8] = test system: Liver microsome; experiment: Ratio of Vmax/Km in human liver microsomes assessed as 1alpha-hydroxylcinobufagin formation at 100 uM […] by UFLC-ESI-MS analysis; type: ADME; conditions: 0.5 h
[9] = Drug metabolism in Colony-bred Chinese Bama minipig liver microsomes assessed as 5beta-hydroxylcinobufagin formation at 100 uM at 37 degC after 30 mins by UFLC-ESI-MS analysis in presence of NADPH-generating system; type: ADME, Sus scrofa; conditions: pig, 0.5 h; summary of the method: as §3
[10] = test system: Liver microsome; experiment: Drug metabolism in beagle dog liver microsomes assessed as 5beta-hydroxylcinobufaginn formation at 100 uM at 37 degC after 30 mins by UFLC-ESI-MS analysis; type: ADME, Canis lupus familiaris; conditions: 0.5 h, read-out: Km(app); summary of the method: as §3
[11] = test system: Liver microsome; experiment: Drug metabolism in human liver microsomes assessed as 1alpha-hydroxylcinobufagin formation at 100 uM […] by UFLC-ESI-MS analysis; type: ADME; conditions: 0.5 h, read-out: Km(app)
[12] = test system: Liver microsome; experiment: Ratio of Vmax/Km in beagle dog liver microsomes assessed as 1alpha-hydroxylcinobufagin formation at 100 uM […] by UFLC-ESI-MS analysis; type: ADME, Canis lupus familiaris; conditions: 0.5 h
[13] = test system: Liver microsome; experiment: Drug metabolism in human liver microsomes assessed as 5beta-hydroxylcinobufagin formation at 100 uM at 37 degC after 30 mins by UFLC-ESI-MS analysis in presence of 10 uM furafylline CYP1A2 inhibitor; type: ADME; conditions: 0.5 h; summary of the method: as §2
[14] = test system: Liver microsome; experiment: Drug metabolism in human liver microsomes assessed as 5beta-hydroxylcinobufagin formation at 100 uM at 37 degC after 30 mins by UFLC-ESI-MS analysis in presence of 2 uM montelukast CYP2C8 inhibitor; type: ADME; conditions: 0.5 h; summary of the method: as §2
[15] = test system: Liver microsome; experiment: Drug metabolism in beagle dog liver microsomes assessed as 1alpha-hydroxylcinobufagin formation at 100 uM at 37 degC after 30 mins by UFLC-ESI-MS analysis in presence of 10 uM sulfaphenazole CYP2C9 inhibitor; type: ADME, Canis lupus familiaris; conditions: 0.5 h; summary of the method: as §1
[16] = test system: Liver microsome; experiment: Drug metabolism in beagle dog liver microsomes assessed as 1alpha-hydroxylcinobufagin formation at 100 uM at 37 degC after 30 mins by UFLC-ESI-MS analysis in presence of NADPH-generating system; type: ADME, Canis lupus familiaris; conditions: 0.5 h; summary of the method: as §3
[17] = test system: Liver microsome; experiment: Drug metabolism in human liver microsomes assessed as 5beta-hydroxylcinobufagin formation at 100 uM at 37 degC after 30 mins by UFLC-ESI-MS analysis in presence of 10 uM quinidine CYP2D6 inhibitor; type: ADME; conditions: 0.5 h; summary of the method: as §2
[18] = test system: Liver microsome; experiment: Drug metabolism in beagle dog liver microsomes assessed as 5beta-hydroxylcinobufagin formation at 100 uM at 37 degC after 30 mins by UFLC-ESI-MS analysis in presence of NADPH-generating system; type: ADME, Canis lupus familiaris; conditions: 0.5 h; summary of the method: as §3
[19] = test system: Liver microsome; experiment: Drug metabolism in human liver microsomes assessed as 1alpha-hydroxylcinobufagin formation at 100 uM at 37 degC after 30 mins […] in presence of 2.5 uM 8-methoxypsoralen CYP2A6 inhibitor; type: ADME; conditions: 0.5 h
[20] = Drug metabolism in cynomolgus monkey liver microsomes assessed as 5beta-hydroxylcinobufaginn formation per mg of protein at 100 uM […] by UFLC-ESI-MS analysis; type: ADME, Macaca fascicularis; conditions: 0.5 h
[21] = test system: Liver; experiment: Ratio of Vmax/Km in Swiss-Hauschka (ICR) mouse liver microsomes assessed as 1alpha-hydroxylcinobufagin formation at 100 uM […] by UFLC-ESI-MS analysis; type: ADME; conditions: 0.5 h
[22] = Drug metabolism in Colony-bred Chinese Bama minipig liver microsomes assessed as 1alpha-hydroxylcinobufagin formation at 100 uM at 37 degC after 30 mins by UFLC-ESI-MS analysis; type: ADME, Sus scrofa; conditions: pig, 0.5 h, read-out: Km(app); summary of the method: as §3
[23] = test system: Liver microsome; experiment: Drug metabolism in human liver microsomes assessed as 5beta-hydroxylcinobufaginn formation at 100 uM […] by UFLC-ESI-MS analysis; type: ADME; conditions: 0.5 h, read-out: Km(app)
[24] = test system: Liver microsome; experiment: Drug metabolism in beagle dog liver microsomes assessed as 5beta-hydroxylcinobufaginn formation per mg of protein at 100 uM at 37 degC after 30 mins by UFLC-ESI-MS analysis; type: ADME, Canis lupus familiaris; conditions: 0.5 h; summary of the method: as §3
[25] = Drug metabolism in Swiss-Hauschka (ICR) mouse liver microsomes assessed as 1alpha-hydroxylcinobufagin formation at 100 uM at 37 degC after 30 mins by UFLC-ESI-MS analysis; type: ADME; conditions: 0.5 h, read-out: Km(app); summary of the method: as §3
[26] = test system: Liver microsome; experiment: Ratio of Vmax/Km in human liver microsomes assessed as 5beta-hydroxylcinobufaginn formation at 100 uM at 37 degC […] by UFLC-ESI-MS analysis; type: ADME; conditions: 0.5 h
[27] = test system: Liver microsome; experiment: Drug metabolism in human liver microsomes assessed as 5beta-hydroxylcinobufagin formation at 100 uM at 37 degC after 30 mins by UFLC-ESI-MS analysis in presence of 20 uM omeprazole CYP2C19 inhibitor; type: ADME; conditions: 0.5 h; summary of the method: as §2

With `CC(=O)O[C@H]1[C@H]2O[C@]23[C@@H]2CC[C@@H]4C[C@@H](O)CC[C@]4(C)[C@H]2CC[C@]3(C)[C@H]1c1ccc(=O)oc1` [CINOBUFAGIN] the Drug metabolism [1] was “metabolite_detected”, the Drug metabolism [2] was “metabolite_detected” and the Vmax/Km [3] was 216.5 µL/min/mg. For the same compound, the Vmax/Km [4] was 14.5 µL/min/mg, the Drug metabolism [5] was “metabolite_not_detected” and the Drug metabolism [6] was “metabolite_detected”. The Vmax [7] was 6.51 nmol/min/mg, the Vmax/Km [8] was 47.2 µL/min/mg and the Drug metabolism [9] was “metabolite_detected”. It also gave a Km [10] of 3.4 µM, a Km [11] of 12.5 µM and a Vmax/Km [12] of 387.9 µL/min/mg. For the same compound, the Drug metabolism [13] was “metabolite_detected”, the Drug metabolism [14] was “metabolite_detected” and the Drug metabolism [15] was “metabolite_detected”. For the same compound, the Drug metabolism [16] was “metabolite_detected”, the Drug metabolism [17] was “metabolite_detected” and the Drug metabolism [18] was “metabolite_detected”. The Drug metabolism [19] was “metabolite_detected”, the Vmax [20] was 1.84 nmol/min/mg and the Vmax/Km [21] was 595 µL/min/mg. It also gave a Km [22] of 17.2 µM, a Km [23] of 20.4 µM and a Vmax [24] of 0.44 nmol/min/mg. For the same compound, the Km [25] was 14.1 µM, the Vmax/Km [26] was 57.4 µL/min/mg and the Drug metabolism [27] was “metabolite_detected”.
